One block for each compound: values may come before it.
How the values were obtained:
[1] = Chemical stability assessed as half life of hydrolysis in 0.05 M citrate buffer at pH 3.8; assay type: physicochemical
In short: (§1)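 Hydrolysis at 37 °C in 1.0 M NaOH, 0.1 M phosphate pH 7.4, or 0.05 M citrate pH 3.8–4.6, followed as first-order loss of the diazeniumdiolate UV absorbance at λmax. k from the ln(At − Ainf) versus time slope; Ainf was extrapolated when the reaction was incomplete. NaOH runs were followed in a thermostated diode-array cell.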

[2] = Chemical stability assessed as half life of hydrolysis in 0.1 M phosphate buffer at pH 7.4; assay type: physicochemical; in short: as §1
[3] = Chemical stability assessed as half life of hydrolysis in at pH 14; assay type: physicochemical; conditions: 1.0 M NaOH; in short: as §1
[4] = Chemical stability assessed as half life of hydrolysis in 0.05 M citrate buffer at pH 4.6; assay type: physicochemical; in short: as §1
[5] = Chemical stability assessed as half life of hydrolysis in 0.05 M citrate buffer at pH 4.0; assay type: physicochemical
In short: (§2)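 Half-lives at 37 °C across buffers from pH 4.0 to 14 (1.0, 0.10 and 0.0125 M NaOH; 0.05 M glycine/NaOH pH 10.0; 0.10 M phosphate pH 8.1 and 7.4; 0.05 M citrate pH 4.0). UV decay of the diazeniumdiolate chromophore at λmax. First-order k from the slope of ln(At − Ainf) versus time.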

[6] = Chemical stability assessed as half life of hydrolysis in 0.10 M phosphate buffer at pH 7.4; assay type: physicochemical; in short: as §1
[7] = Chemical stability assessed as half life of hydrolysis in 0.0125 M sodium hydroxide buffer at pH 12.1; assay type: physicochemical; in short: as §2
[8] = Chemical stability assessed as half life of hydrolysis in 0.5 M glycine/sodium hydroxide buffer at pH 10.0; assay type: physicochemical; conditions: in the assay text read “0.05 M glycine” for “0.5 M glycine”; in short: as §2
[9] = Chemical stability assessed as half life of hydrolysis in 0.10 M sodium hydroxide buffer at pH 13.0; assay type: physicochemical; in short: as §2
[10] = Chemical stability assessed as half life of hydrolysis in 1.0 M sodium hydroxide buffer at pH 14.0; assay type: physicochemical; in short: as §2
[11] = Chemical stability assessed as half life of hydrolysis in 0.10 M phosphate buffer at pH 8.1; assay type: physicochemical; in short: as §2
[12] = Stability assessed as nitrite release in presence of human placenta N-acetyl-glucosaminidase measured per mole of glycoside in 0.1 M phosphate buffer at pH 7.4 at 0.10 mM by Griess reagent assay; assay type: ADME; conditions: pH 7.4, 100 µM
In short: (§3)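 37 °C in 0.1 M phosphate pH 7.4 with 0.05 mM DTPA. Jack bean N-acetylglucosaminidase at 0.11 units/mL or human placenta enzyme at 0.044 units/mL; substrate 0.10 or 0.16 mM initial. NO measured by chemiluminescence until evolution stopped, with the curve integrated per mole glycoside. Nitrite in the remaining solution measured by Griess. Enzyme activity verified with PNP-NAG.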

[13] = Stability assessed as nitric oxide release in presence of human placenta N-acetyl-glucosaminidase measured per mole of glycoside in 0.1 M phosphate buffer at pH 7.4 at 0.10 mM […]; assay type: ADME; conditions: pH 7.4, 100 µM; in short: as §3
[14] = Stability assessed as nitrite release in presence of Jack bean N-acetyl-glucosaminidase measured per mole of glycoside in 0.1 M phosphate buffer at pH 7.4 at 0.10 mM by Griess reagent assay; assay type: ADME; conditions: pH 7.4, 100 µM; in short: as §3
[15] = Stability assessed as nitric oxide release in presence of Jack bean N-acetyl-glucosaminidase measured per mole of glycoside in 0.1 M phosphate buffer at pH 7.4 at 0.10 mM […]; assay type: ADME; conditions: pH 7.4, 100 µM; in short: as §3
[16] = Stability in iNOS deficient mouse macrophage assessed as increase in nitric oxide accumulation at 0.25 mM after 24 hrs; assay type: ADME, cell-based; conditions: 250 µM
In short: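 Glycoside (0.25 mM initial) incubated 24 h at 37 °C in PBS, in RPMI with 2.5% fetal calf serum, or in that medium while culturing iNOS-deficient mouse peritoneal macrophages. Nitrite in supernatant measured by Griess. Triplicates, mean; one of two experiments.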

[17] = Stability in iNOS-deficient mouse peritoneal macrophages in RPMI medium assessed as increase in nitric oxide release at 0.25 mM after 24 hrs; conditions: 250 µM
[18] = Stability assessed as nitrite release in presence of human placenta N-acetyl-glucosaminidase measured per mole of glycoside in 0.1 M phosphate buffer at pH 7.4 at 0.16 mM by Griess reagent assay; assay type: ADME; conditions: pH 7.4, 160 µM; in short: as §3
[19] = Stability assessed as nitric oxide release in presence of human placenta N-acetyl-glucosaminidase measured per mole of glycoside in 0.1 M phosphate buffer at pH 7.4 at 0.16 mM […]; assay type: ADME; conditions: pH 7.4, 160 µM; in short: as §3
[20] = Stability assessed as nitric oxide release in presence of Jack bean N-acetyl-glucosaminidase measured per mole of glycoside in 0.1 M phosphate buffer at pH 7.4 at 0.16 mM […]; assay type: ADME; conditions: pH 7.4, 160 µM; in short: as §3
[21] = Stability assessed as nitrite release in presence of Jack bean N-acetyl-glucosaminidase measured per mole of glycoside in 0.1 M phosphate buffer at pH 7.4 at 0.16 mM by Griess reagent assay; assay type: ADME; conditions: pH 7.4, 160 µM; in short: as §3

Structure (SMILES): CCN(CC)/[N+]([O-])=N/O[C@H]1C[C@@H](O)[C@H](O)[C@@H](CO)O1
- t1/2 [1]: 28.8 h
- t1/2 [2]: 12 h
- t1/2 [3]: 0.383 h

Structure (SMILES): CCN(CC)/[N+]([O-])=N/O[C@H]1O[C@H](CO)[C@@H](O)[C@H](O)[C@@H]1O
- t1/2 [2]: > 240 h
- t1/2 [3]: 4.97 h

Structure (SMILES): CCN(CC)/[N+]([O-])=N\OC1CCCCO1 (configuration not stated)
- t1/2 [5]: 3.2 min
- t1/2 [6]: 3.1 min
- t1/2 [7]: 3.5 min
- t1/2 [8]: 2.9 min
- t1/2 [9]: 2.7 min
- t1/2 [10]: 2.5 min
- t1/2 [11]: 3.5 min

Structure (SMILES): CCN(CC)/[N+]([O-])=N/O[C@@H]1O[C@H](CO)[C@@H](O)[C@H](O)[C@H]1O
- t1/2 [4]: > 240 h
- t1/2 [3]: 0.035 h

Other lines, results leading:

- t1/2 [4]: > 240 h
- t1/2 [2]: > 240 h
- t1/2 [3]: 0.067 h
Structure (SMILES): CCN(CC)/[N+]([O-])=N/O[C@@H]1O[C@@H](C)[C@@H](O)[C@@H](O)[C@@H]1O

- Activity [12]: 0.24 mol/mol
- t1/2 [4]: 17 h
- Activity [13]: 1.73 mol/mol
- t1/2 [2]: 12 h
- Activity [14]: 0.05 mol/mol
- Activity [15]: 1.26 mol/mol
- t1/2 [3]: 0.85 h
- Activity [16]: 2
Structure (SMILES): CCN(CC)/[N+]([O-])=N/O[C@@H]1O[C@H](CO)[C@@H](O)[C@H](O)[C@H]1NC(C)=O

- Activity [17]: 4
- t1/2 [4]: > 240 h
- t1/2 [2]: > 240 h
- Activity [18]: 0.36 mol/mol
- Activity [19]: 1.69 mol/mol
- Activity [20]: 1.72 mol/mol
- Activity [21]: 0.12 mol/mol
Structure (SMILES): CC(=O)N[C@H]1[C@H](O/N=[N+](\[O-])N2CCCC2)O[C@H](CO)[C@@H](O)[C@@H]1O
